This is an account of results in ChEMBL document CHEMBL1124255, “7-substituted 5-amino-1-cyclopropyl-6,8-difluoro-1,4-dihydro-4-oxo-3- quinolinecarboxylic acids: synthesis and biological activity of a new class of quinolone antibacterials” (J Med Chem, 1988).

In test [1] the test system is Staphylococcus aureus. As to the kind of experiment: Antibacterial activity against Staphylococcus aureus H-228. Format: functional. In outline:
(§1)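 Minimum inhibitory concentration measured by standard microtitration, run as part of a panel of 11 bacterial organisms.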

Test [2] concerns Escherichia coli. The test can be described thus: Median protective dose against Escherichia coli, determined in acute, lethal systemic infection in female charles river CD-1 mice (po). It counts as functional. Also on record: PD50: unit not given here. As to conditions: for ED50: Escherichia coli, po, read-out: PD50. In outline: (§2)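 Female Charles River CD-1 mice (18-22 g) were challenged intraperitoneally with about 100 median lethal doses in 0.5 mL 5% hog gastric mucin. Single compound doses in a twofold rising series were given in 0.5 mL at the time of challenge: sc as aqueous solution, po by gavage in 5% gum acacia. Groups of eight mice were used per dose. PD50 was estimated from survival percentages by log probit.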

The subject of the next test is Providencia rettgeri. The test can be described thus: Antibacterial activity against Providencia rettgeri M1771. It counts as functional. A digest of the protocol: as §1
The next test has as its system Streptococcus pneumoniae. As to the kind of experiment: Antibacterial activity against Streptococcus pneumoniae SV-1. It counts as functional. In outline: as §1
In another test the test system is Enterobacter cloacae. As to the kind of experiment: Antibacterial activity against Enterobacter cloacae MA2646. Format: functional.
The subject of another test is Pseudomonas aeruginosa. As to the kind of experiment: Antibacterial activity against Pseudomonas aeruginosa UI-18. It counts as functional. A digest of the protocol:
as §1

In test [3] the test system is Escherichia coli. As to the kind of experiment: Antibacterial activity against Escherichia coli Vogel. Format: functional. A digest of the protocol:
as §1

A further test concerns Klebsiella pneumoniae. As to the kind of experiment: Antibacterial activity against Klebsiella pneumoniae MGH-2. It counts as functional. A digest of the protocol: as §1
Test [4] deals with Staphylococcus aureus. As to the kind of experiment: Antibacterial activity against Staphylococcus aureus UC76. Format: functional. A digest of the protocol: as §1
The next test has as its system Streptococcus pyogenes. The test can be described thus: Antibacterial activity against Streptococcus pyogenes C203. It counts as functional. A digest of the protocol:
as §1

Another test deals with Enterococcus faecalis. As to the kind of experiment: Antibacterial activity against Streptococcus faecalis MGH-2. It counts as functional. In outline:
as §1

For test [5], the system named is Escherichia coli. The test can be described thus: Median protective dose against Escherichia coli, determined in acute, lethal systemic infection in female charles river CD-1 mice (sc). It counts as functional. The settings on record: read-out: PD50. A digest of the protocol:
as §2

For test [6], the system named is Escherichia coli. The test can be described thus: Antibacterial activity against Escherichia coli H560. Format: functional. In outline:
as §1

For the next test, the target named is DNA gyrase (Escherichia coli, UniProt P0AES4+P0AES6). As to the kind of experiment: 50% inhibitory concentration against DNA-gyrase. Format: protein-complex assay.

Molecules are shown by their SMILES. Values after ≈ are worked out from the molar mass of the structure shown.

In the case of `CC1COc2c(N3CCN(C)CC3)c(F)cc3c(=O)c(C(=O)O)cn1c23` (configuration not stated) [OFLOXACIN], the MIC – broadly, the least concentration at which growth counts as inhibited – amounted to 0.4 µg/mL (≈ 1.11 µM) in the test with Staphylococcus aureus [1]; 0.1 µg/mL (≈ 0.277 µM) in the test on Providencia rettgeri; 0.8 µg/mL (≈ 2.21 µM) with Streptococcus pneumoniae; 0.1 µg/mL (≈ 0.277 µM) in the test with Enterobacter cloacae; 0.4 µg/mL (≈ 1.11 µM) against Pseudomonas aeruginosa; 0.1 µg/mL (≈ 0.277 µM) in the test on Escherichia coli [3]. Further, the MIC is 0.1 µg/mL (≈ 0.277 µM) with Klebsiella pneumoniae; 0.1 µg/mL (≈ 0.277 µM) against Staphylococcus aureus [4]; 0.8 µg/mL (≈ 2.21 µM) in the test with Streptococcus pyogenes; 0.8 µg/mL (≈ 2.21 µM) with Enterococcus faecalis; 0.1 µg/mL (≈ 0.277 µM) in the test with Escherichia coli [6]. Also, the ED50 in the test on Escherichia coli [2] was determined as 2 mg/kg; in the test on Escherichia coli [5] it was 0.8 mg/kg.
Regarding `CNCC1CCN(c2c(F)c(N)c3c(=O)c(C(=O)O)cn(C4CC4)c3c2F)C1` (configuration not stated), the MIC against Staphylococcus aureus [1] worked out at 0.013 µg/mL (≈ 0.0331 µM); in the test with Providencia rettgeri, 0.2 µg/mL (≈ 0.51 µM); against Streptococcus pneumoniae, 0.003 µg/mL (≈ 0.00765 µM); with Enterobacter cloacae, 0.05 µg/mL (≈ 0.127 µM); in the test on Pseudomonas aeruginosa, 0.4 µg/mL (≈ 1.02 µM); against Escherichia coli [3], 0.025 µg/mL (≈ 0.0637 µM). For the same compound, the MIC against Klebsiella pneumoniae is 0.05 µg/mL (≈ 0.127 µM); against Staphylococcus aureus [4], 0.006 µg/mL (≈ 0.0153 µM); with Streptococcus pyogenes, 0.003 µg/mL (≈ 0.00765 µM); against Enterococcus faecalis, 0.025 µg/mL (≈ 0.0637 µM); against Escherichia coli [6], 0.003 µg/mL (≈ 0.00765 µM). Moreover, the ED50 was found to be 7.5 mg/kg in the test with Escherichia coli [2] and 0.8 mg/kg with Escherichia coli [5]. In addition, on DNA gyrase, 7.65 µM corresponded to half-maximal inhibition (IC50).
In the case of `Nc1c(F)c(N2CCC(N)C2)c(F)c2c1c(=O)c(C(=O)O)cn2C1CC1` (configuration not stated), the MIC in the test on Staphylococcus aureus [1] is 0.013 µg/mL (≈ 0.0357 µM); against Providencia rettgeri, 0.025 µg/mL (≈ 0.0686 µM); against Streptococcus pneumoniae, 0.006 µg/mL (≈ 0.0165 µM); in the test with Enterobacter cloacae it was 0.006 µg/mL (≈ 0.0165 µM); in the test on Pseudomonas aeruginosa, 0.05 µg/mL (≈ 0.137 µM); against Escherichia coli [3] it was 0.006 µg/mL (≈ 0.0165 µM). The minimal inhibitory concentration (MIC) amounted to 0.006 µg/mL (≈ 0.0165 µM) in the test on Klebsiella pneumoniae; 0.006 µg/mL (≈ 0.0165 µM) against Staphylococcus aureus [4]; 0.025 µg/mL (≈ 0.0686 µM) against Streptococcus pyogenes; 0.025 µg/mL (≈ 0.0686 µM) in the test with Enterococcus faecalis; 0.003 µg/mL (≈ 0.00823 µM) in the test on Escherichia coli [6]. For the same compound, the values for the ED50 with Escherichia coli [2] and in the test on Escherichia coli [5] were 1.6 mg/kg and 0.4 mg/kg, respectively. The IC50 – broadly, the concentration that inhibits the measured activity by half – on DNA gyrase was 7.14 µM.
For the compound `CC(=O)Nc1c(F)c(N2CCNCC2)c(F)c2c1c(=O)c(C(=O)O)cn2C1CC1`, the MIC in the test with Staphylococcus aureus [1], in the test with Providencia rettgeri, against Streptococcus pneumoniae, with Enterobacter cloacae, in the test on Pseudomonas aeruginosa and with Escherichia coli [3] was more than 25 µg/mL each time. Also, the MIC with Klebsiella pneumoniae, in the test on Staphylococcus aureus [4], against Streptococcus pyogenes, in the test with Enterococcus faecalis and against Escherichia coli [6] was more than 25 µg/mL each time. On DNA gyrase, the IC50 was more than 246 µM.
Turning to `CN1CCN(c2c(F)c(N(C)C)c3c(=O)c(C(=O)O)cn(C4CC4)c3c2F)CC1`, the MIC with Staphylococcus aureus [1], against Providencia rettgeri, against Streptococcus pneumoniae, against Enterobacter cloacae, against Pseudomonas aeruginosa and against Escherichia coli [3] was more than 25 µg/mL throughout. Moreover, the MIC with Klebsiella pneumoniae, in the test with Staphylococcus aureus [4], in the test on Streptococcus pyogenes, in the test on Enterococcus faecalis and in the test on Escherichia coli [6] was more than 25 µg/mL in each case. In addition, on DNA gyrase, the IC50 was more than 492 µM.
Turning to `CNc1c(F)c(N2CCNCC2)c(F)c2c1c(=O)c(C(=O)O)cn2C1CC1`, the MIC is 0.8 µg/mL (≈ 2.11 µM) with Staphylococcus aureus [1]; 0.8 µg/mL (≈ 2.11 µM) in the test with Providencia rettgeri; 0.8 µg/mL (≈ 2.11 µM) in the test with Streptococcus pneumoniae; 0.1 µg/mL (≈ 0.264 µM) against Enterobacter cloacae; 1.6 µg/mL (≈ 4.23 µM) with Pseudomonas aeruginosa; 0.1 µg/mL (≈ 0.264 µM) against Escherichia coli [3]. The MIC against Klebsiella pneumoniae was determined as 0.1 µg/mL (≈ 0.264 µM); against Staphylococcus aureus [4] it was 0.2 µg/mL (≈ 0.529 µM); with Streptococcus pyogenes, 3.1 µg/mL (≈ 8.19 µM); against Enterococcus faecalis, 1.6 µg/mL (≈ 4.23 µM); against Escherichia coli [6], 0.025 µg/mL (≈ 0.0661 µM). In addition, the ED50 in the test with Escherichia coli [2] was 1.5 mg/kg; in the test with Escherichia coli [5] it was 0.8 mg/kg. On DNA gyrase, the IC50 is 36.5 µM.
Turning to `CCNCC1CCN(c2c(F)c(NC)c3c(=O)c(C(=O)O)cn(C4CC4)c3c2F)C1` (configuration not stated), the MIC in the test on Staphylococcus aureus [1] came out at 0.025 µg/mL (≈ 0.0595 µM); against Providencia rettgeri, 1.6 µg/mL (≈ 3.81 µM); against Streptococcus pneumoniae it was 0.025 µg/mL (≈ 0.0595 µM); in the test with Enterobacter cloacae, 0.4 µg/mL (≈ 0.951 µM); against Pseudomonas aeruginosa, 3.1 µg/mL (≈ 7.37 µM); against Escherichia coli [3], 0.2 µg/mL (≈ 0.476 µM). For the same compound, the MIC against Klebsiella pneumoniae stood at 0.4 µg/mL (≈ 0.951 µM); against Staphylococcus aureus [4] it was 0.025 µg/mL (≈ 0.0595 µM); in the test on Streptococcus pyogenes, 0.1 µg/mL (≈ 0.238 µM); in the test with Enterococcus faecalis it was 0.1 µg/mL (≈ 0.238 µM); in the test on Escherichia coli [6], 0.05 µg/mL (≈ 0.119 µM). The values for the ED50 in the test with Escherichia coli [2] and in the test on Escherichia coli [5] were 11 mg/kg and 5 mg/kg, respectively. Moreover, the IC50 against DNA gyrase was 32.8 µM.
Turning to `O=C(O)c1cn(C2CC2)c2c(F)c(N3CCNCC3)c(F)cc2c1=O`, the MIC in the test on Staphylococcus aureus [1] is 0.4 µg/mL (≈ 1.15 µM); with Providencia rettgeri it was 0.1 µg/mL (≈ 0.286 µM); in the test on Streptococcus pneumoniae it was 0.8 µg/mL (≈ 2.29 µM); against Enterobacter cloacae, 0.05 µg/mL (≈ 0.143 µM); with Pseudomonas aeruginosa, 0.2 µg/mL (≈ 0.573 µM); against Escherichia coli [3], 0.1 µg/mL (≈ 0.286 µM). For the same compound, the MIC with Klebsiella pneumoniae amounted to 0.05 µg/mL (≈ 0.143 µM); with Staphylococcus aureus [4] it was 0.1 µg/mL (≈ 0.286 µM); in the test on Streptococcus pyogenes it was 0.8 µg/mL (≈ 2.29 µM); in the test with Enterococcus faecalis it was 0.4 µg/mL (≈ 1.15 µM); against Escherichia coli [6], 0.025 µg/mL (≈ 0.0716 µM). The compound also had a PD50 in the test on Escherichia coli [2] of 0.45. Besides, the IC50 at DNA gyrase is 8.02 µM. Besides, the ED50 with Escherichia coli [5] is 0.3 mg/kg.
